Screening data as filed in PubChem.
MPTP inh: mitochondrial permeability transition pore inhibitors, primary screen, biochemical, isolated mouse mitochondria, absorbance | Ca2+ swelling absorbance, 30 min | inhibition, % at 10 µM | hit rate 1.4% among 360,000 | AID 602449, 2012;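 active means inhibition of 50% or more, scaled per plate between neutral and stimulator controls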;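 further: 0% = DMSO wells given calcium and 100% = 1 mM EGTA wells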
GRIN3A LBD mod: binders of NR3A ligand-binding domain, primary screen, biophysical, differential scanning fluorimetry, uHTS | NR3A LBD differential scanning fluorimetry, Tm shift; 0% = protein alone, 100% = glycine-bound protein | Tm shift relative to glycine control, % at 25 µM | hit rate 2.5% among 340,000;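 active means melting temperature shift of at least 10% of the positive control shift, at one fixed dose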
ADAM10 inh: human ADAM10 inhibitors, primary screen, biochemical, QFRET, HTS; Disintegrin and metalloproteinase domain-containing protein 10 (Homo sapiens), O14672; hit rate 0.62% among 370,000; inhibition, % at 7 µM; AID 720582, 2013; recombinant ADAM10, EDANS/DABCYL FRET peptide cleavage, 3 h;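 active means inhibition above a per-campaign cutoff equal to the mean of compounds falling between control-based bounds plus 3 SD, cut at about 20% in these data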;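 further: 0% = DMSO wells while the 100% control is not disclosed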
Target sequence (O14672 214-748 limits assumed): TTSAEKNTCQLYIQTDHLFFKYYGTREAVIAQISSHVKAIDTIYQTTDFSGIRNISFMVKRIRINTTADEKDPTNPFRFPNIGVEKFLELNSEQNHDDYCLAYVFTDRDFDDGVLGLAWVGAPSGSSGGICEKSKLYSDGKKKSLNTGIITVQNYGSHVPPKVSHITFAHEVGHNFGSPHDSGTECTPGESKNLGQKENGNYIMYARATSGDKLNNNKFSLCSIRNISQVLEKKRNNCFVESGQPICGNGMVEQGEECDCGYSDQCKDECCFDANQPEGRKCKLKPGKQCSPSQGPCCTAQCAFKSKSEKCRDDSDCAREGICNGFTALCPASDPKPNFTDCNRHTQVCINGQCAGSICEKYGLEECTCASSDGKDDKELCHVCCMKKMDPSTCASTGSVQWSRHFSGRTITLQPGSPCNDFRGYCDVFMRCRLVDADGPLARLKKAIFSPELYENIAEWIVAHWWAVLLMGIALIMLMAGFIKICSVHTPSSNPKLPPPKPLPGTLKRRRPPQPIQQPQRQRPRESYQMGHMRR
SKN-1 block: suppressors of acrylamide-induced Pgst-4::GFP reporter in worms, primary screen, SKN-1 inhibitor project, whole organism, uHTS, GFP/RFP fluorescence ratio, strain VP596; C. elegans VP596 Pgst-4::GFP/RFP ratio, 24 h; AID 624304, 2012; inhibition, % at 21.8 µM; hit rate 0.49% among 360,000;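 active means interference check ratio from 0.5 to 1.5 plus GFP to RFP signal ratio inhibition reaching or exceeding a fixed threshold, cut at about 30% in these data, passing the limit was not always enough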
ADAM17 inh: ADAM17 inhibitors, primary screen, biochemical, QFRET; recombinant ADAM17, EDANS/DABCYL FRET peptide cleavage; inhibition, % at 6.95 µM; hit rate 0.83% among 370,000; AID 720648, 2013;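 active means inhibition above the mean of compounds lying between control limits plus 3 SD, set per campaign, cut at about 8.5% in these data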;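 further: 0% = DMSO-only wells as the low control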
MT1-MMP act inh: blockers of MT1-MMP proenzyme processing, primary screen, HT1080 RFP-PRO-GFP cells, GFP/RFP fluorescence. Matrix metalloproteinase-14 (Homo sapiens), P50281. GFP/RFP ratio fluorescence, overnight; percent of plate control window, DMSO zero. GFP/RFP ratio change, % at 20 µM. hit rate 0.061% among 360,000. AID 651647, 2012;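 active means GFP/RFP ratio change of at least 30% with cell ATP level not reduced by more than half and red fluorescence within 50% of control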
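Test system: HT1080 cells expressing an RFP-PRO-GFP fluorescent reporter construct / Compound dosing: single-point 20 µM compound, 1% DMSO / Schedule: cells overnight before dosing, compound overnight, 37 °C, 5% CO2 / Evaluation: GFP/RFP fluorescence ratio / Control set: DMSO and RFP-L50D-GFP cell wells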
Active calls of the source: *; · = no result given. Hits are enriched below; roughly 4.7% of the tested compounds scored in any of these assays.

SMILES	MPTP inh	GRIN3A LBD mod	ADAM10 inh	SKN-1 block	ADAM17 inh	MT1-MMP act inh
O=C(CSc1nc2ccc([N+](=O)[O-])cc2[nH]1)NC1CCCCC1	5	-2	-4	-1	1	-2
COc1cc([N+](=O)[O-])ccc1NC(=O)Nc1nc2c(s1)CCCC2	43	11*	-3	3	6	1
CC(=O)C1=C(C)OC(N)=C(C#N)C1c1ccncc1 (stereo not drawn)	0	11*	-8	6	-4	-4
CC(C)(C)c1ccc(C(=O)NCCN2CCOCC2)cc1	2	1	-10	18	-4	0
O=C(N/N=C/c1ccc(OCc2ccccc2)cc1)c1ccco1	2	13*	1	23	1	3
O=C(Oc1ccccc1)c1ccccc1C(=O)Oc1ccccc1	-1	-2	4	-3	5	1
O=c1cc(-c2ccccc2)oc2ccc3ccccc3c12	1	·	-10	36*	-5	-4
Cc1cc(C)cc(-c2nc(-c3ccncc3)no2)c1	0	3	-20	3	1	2
O=C(NCCO)c1nc(C(=O)c2ccc(Cl)cc2)c2ccccc2n1	2	-1	3	-3	-2	3
Cc1cc(NC(=O)Nc2ccc3c(ccn3C)c2)sn1	-2	17*	8	11	0	-4
CCOc1cccc(C(=O)NC(=S)Nc2ccc(N3CCN(CC)CC3)cc2)c1	0	-2	5	3	1	2
O=C(c1cccc(Cl)c1)N(Cc1cccs1)C1CCS(=O)(=O)C1 (stereo not drawn)	-1	2	-1	36*	-6	2
CN(Cc1c(C(=O)N/N=C/c2cccc(O)c2)nnn1-c1nonc1N)c1ccccc1	-1	31*	·	-3	·	4
O=S(=O)(c1cc(F)cc(F)c1)N1CCN(c2ncccn2)CC1	2	2	-12	-1	-2	1
CC(C)CN(CCNC(=O)CN1C(=O)COc2ccc(S(=O)(=O)N3CCOCC3)cc21)CC(C)C	0	2	-9	14	1	-1
NC(=O)Nc1ccc(C(=O)OCC(=O)Nc2sccc2C(N)=O)cc1	0	32*	6	6	0	0
CCOc1ccc(NC(=O)Nc2cccc(C(=O)O)c2)cc1	-2	-13	-2	3	1	1
COC(=O)Cn1c(O)c(N=NC(=O)c2ccc3c(c2)OCO3)c2ccccc21	-4	0	-8	6	-3	0
Oc1cccc(Nc2nc(O)c(/C=C3\C=Nc4ccccc43)s2)c1	6	21*	4	15	1	-159
COc1cccc(NC(=O)Nc2cc(C(=O)O)ccc2C)c1	-1	-3	-6	3	-2	2
COc1cc2ccccc2cc1C(=O)Nc1ccc2oc(=O)ccc2c1	-2	15*	-5	9	-1	5
c1csc(-c2ccc3ccccc3n2)c1	-1	-74	-157	43*	-53	-5
Cc1nc2ccccc2nc1OCc1ccccc1	1	0	-3	47*	2	-2
CCOC(=O)c1c(NC(=O)COC(=O)c2ccccn2)sc2c1CCC2	2	-5	-16	7	-5	4
O=C(Nc1ccc(Br)c2ccccc12)c1ccc2ccccc2c1O	39	19*	-24	17	-11	-19
SMILES	MPTP inh	GRIN3A LBD mod	ADAM10 inh	SKN-1 block	ADAM17 inh	MT1-MMP act inh
CCCCS(=O)(=O)Nc1ccc(N2CCOCC2)c(S(=O)(=O)N2CCOCC2)c1	-1	0	5	-12	0	-5
COc1ccc(/C=N/Nc2nc3ccccc3s2)cc1O	0	13*	-17	15	-5	9
COc1cccc(Nc2nn3c(=O)c4ccccc4nc3s2)c1	3	23*	·	2	·	7
CCCCN(C)C(=O)c1nc2ccccn2c1CNCCCn1nnc2ccccc21	1	-1	2	7	-2	-4
CCOC(=O)C1CCN(C(=O)COC(=O)CN(C)S(=O)(=O)c2ccc(NC(C)=O)cc2)CC1	0	10*	5	7	-1	-3
O=C(O)c1cccc(NC(=O)c2ccccc2NC(=O)c2cccc([N+](=O)[O-])c2)c1	0	0	-1	-18	1	·
Cc1ccc(S(=O)(=O)Oc2ccc(/C=C(/NC(=O)c3ccccc3)C(=O)O)cc2)cc1	3	11*	4	8	-2	1
O=C(NC12CC3CC(CC(C3)C1)C2)c1cnccn1	0	0	-2	22	-1	1
CCOC(=O)c1c(-c2ccccc2)csc1NC(=O)CSc1nc(C)cc(C)n1	12	0	18	1	3	-5
Cc1ccc(C(=O)Nn2c(O)c(C=C3N=c4ccccc4=N3)sc2=S)cc1	-1	27*	-50	1	-11	0
COc1cccc(C(=O)Nc2nc(-c3ccc4c(c3)OCO4)cs2)c1	1	25*	-2	9	3	-3
CC(=O)N(C)c1ccc(NC(=O)COc2ccc(Br)cc2C)cc1	2	-3	-1	7	1	2
Cn1nc(C(F)(F)F)c(-c2cccc(C(F)(F)F)c2)c1NC(=O)c1ccco1	4	0	1	10	0	4
COc1ccc(NC(=O)c2cc3ccc(O)cc3o/c2=N\O)cc1	0	36*	-16	-26	-10	1
O=C(N/N=C/c1c[nH]c2ccccc12)C1COc2ccccc2O1 (stereo not drawn)	0	28*	11	11	6	-6
Cc1ccc(S(=O)(=O)N/N=C/c2ccc(OCC(=O)Nc3ccccc3Cl)cc2)cc1	-20	18*	14	11	6	2
O=C(c1ccc2c(c1)OCO2)N1CCN(S(=O)(=O)c2ccc(Br)cc2Cl)CC1	-1	1	-3	-10	2	-3
Cc1ccccc1CN(C)CC(=O)Nc1ccccc1-c1ccccc1	3	23*	5	5	4	-10
